Data: the RNAGym collection of RNA variant scans (doi:10.1126/science.aae0568)
Fewer inactive variants are shown than the library holds.

B1: tRNA (parent)
chain: GUUCCGUUGGCGUAAUGGUAACGCGUCUCCCUCCUAAGGAGAAGACUGCGGGUUCGAGUCCCGUACGGAACG

Variants of: B1
Experiment: yeast fitness relative to wild type (ratio to wild type); higher = fitter; tRNA-Arg(CCU), competitive growth, 37 C, YPD
Outline: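 The tRNA-Arg(CCU) gene variants were made by chemical synthesis with a 3% per-site mutation rate at 69 sites and inserted at the native genomic locus of Saccharomyces cerevisiae. After pooling, the strains were competed in YPD at 37°C for 24 hours in six parallel replicates. Gene amplicons from the start population and each end population were read by 100-nucleotide paired-end sequencing, and Darwinian fitness relative to wild type was taken from genotype frequency changes. Genotypes needed ≥ 100 starting reads, and estimates < 0.5 were set to 0.5.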

| Variant | yeast fitness |
| --- | --- |
| C55A G67A | 0.658 |
| C55A U59C | 0.647 |
| C55A U59G A65C | ≤ 0.5 |
| C55A U64A | 0.619 |
| C55G A57U C62U | 0.544 |
| C55G A57U G67A | ≤ 0.5 |
| C55G A65G C66G | 0.567 |
| C55G A69C | 0.593 |
| C55G A70C | 0.566 |
| C55G A70U | 0.653 |
| C55G C60G | ≤ 0.5 |
| C55G C62A | 0.619 |
| C55G C62G | 0.602 |
| C55G C66G | 0.768 |
| C55G G56C | ≤ 0.5 |
| C55G G58A A69C | ≤ 0.5 |
| C55G G58C | 0.587 |
| C55G G63A | 0.622 |
| C55G G63C | 0.636 |
| C55G G67A | 0.729 |
| C55G G68U | 0.522 |
| C55G U59A | 0.677 |
| C55G U59A C62U | ≤ 0.5 |
| C55G U59C C60U G67U | 0.548 |

| Variant | yeast fitness |
| --- | --- |
| C55U A57U U64G | 0.585 |
| C55U A70G | 0.705 |
| C55U C60G | ≤ 0.5 |
| C55U C61G A65G G68A | 0.584 |
| C55U C62U | 0.708 |
| C55U C62U G67C | ≤ 0.5 |
| C55U C66U | 0.667 |
| C55U G56C | 0.593 |
| C55U G63A | 0.643 |
| C55U G63A A65G | ≤ 0.5 |
| C55U G63A A69C | 0.537 |
| C55U G67A | 0.871 |
| C55U G68A | 0.765 |
| C55U G68C | 0.702 |
| C55U G68U | 0.64 |
| C55U U59C | 0.683 |
| G56A | 1.03 |
| G56A A57U | 0.882 |
| G56A A65G C66U A69U | 0.573 |
| G56A A65G C66U G68A | 0.609 |
| G56A A69C | 1.04 |
| G56A A70C | 1.06 |
| G56A A70G | 0.886 |
| G56A C61U | 0.994 |

| Variant | yeast fitness |
| --- | --- |
| G56A C62A | 0.697 |
| G56A C62G | 0.643 |
| G56A C66G | 0.689 |
| G56A G58C C61G | 0.707 |
| G56A G63A | 0.726 |
| G56A G63A G67C | 0.543 |
| G56A G68A | 1.04 |
| G56A U59C | 1.05 |
| G56A U59C A65C A70G | 0.568 |
| G56C | 0.663 |
| G56C A57C | 0.529 |
| G56C A57G | 0.706 |
| G56C A57U C60U | 0.698 |
| G56C A65C | 0.754 |
| G56C A65U | 0.714 |
| G56C A69C | 0.818 |
| G56C A69U A70C | ≤ 0.5 |
| G56C A70G | 0.672 |
| G56C A70U | 0.83 |
| G56C C60A | 0.587 |
| G56C C61A G63U | 0.539 |
| G56C C62G | 0.559 |
| G56C C62G G68C | 0.56 |
| G56C C62U | 0.913 |

| Variant | yeast fitness |
| --- | --- |
| G56C G58C C66U | 0.625 |
| G56C G63A | 0.571 |
| G56C G67C | 0.696 |
| G56C G68A | 0.7 |
| G56C U59A | 0.663 |
| G56U | 0.85 |
| G56U A65G | 0.615 |
| G56U A65U G68C | ≤ 0.5 |
| G56U G58A | 0.589 |
| G56U G58C | 0.75 |
| A57C A65G | 0.573 |
| A57C A65U | 0.606 |
| A57C A69C | 0.608 |
| A57C A69G | 0.562 |
| A57C C60G | 0.503 |
| A57C C60U | 0.552 |
| A57C C61U A65U | 0.563 |
| A57C C62U | 0.565 |
| A57C C62U G68C | 0.539 |
| A57C G63C | 0.601 |
| A57C G68A | 0.701 |
| A57C G68U | 0.696 |
| A57C U59C | 0.613 |
| A57C U64C | 0.564 |

| Variant | yeast fitness |
| --- | --- |
| A57G A65C | 0.919 |
| A57G A65G A69C | 0.7 |
| A57G A69C | 0.799 |
| A57G A69U | 0.943 |
| A57G A70C | 0.859 |
| A57G C60A C66G | 0.558 |
| A57G C61A | 0.688 |
| A57G C62U | 0.781 |
| A57G C62U G67A | ≤ 0.5 |
| A57G G58A | 1.01 |
| A57G G58C | 1.03 |
| A57G G67A | 0.878 |
| A57G G67U | 0.869 |
| A57G U59A U64G | ≤ 0.5 |
| A57G U59C | 0.864 |
| A57G U59G | 0.941 |
| A57U A65C A69C | ≤ 0.5 |
| A57U A65U | 0.618 |
| A57U A65U G67A G68C | ≤ 0.5 |
| A57U A65U G68C | ≤ 0.5 |
| A57U A65U G68C A69G | ≤ 0.5 |
| A57U A70C | 0.7 |
| A57U C61U | 0.642 |
| A57U C62A U64A | ≤ 0.5 |

| Variant | yeast fitness |
| --- | --- |
| A57U C62U C66U | 0.613 |
| A57U C66U | 0.583 |
| A57U C66U G68C A69U | ≤ 0.5 |
| A57U G58A A65U | 0.621 |
| A57U G58C | 0.636 |
| A57U G63C U64A A70U | 0.646 |
| A57U G67C | 0.817 |
| A57U U59C | 0.569 |
| A57U U59G C66U | ≤ 0.5 |
| A57U U64A | 0.678 |
| G58A A65C G67A | 0.643 |
| G58A A65U | 1.04 |
| G58A A69C | 0.955 |
| G58A A69G | 1.15 |
| G58A C60U | 0.688 |
| G58A C60U A70G | 0.702 |
| G58A C60U C62A | 0.552 |
| G58A C61A C62G | 0.711 |
| G58A C61G | 0.668 |
| G58A C62G | 1.14 |
| G58A C62U G63A | 0.621 |
| G58A C66U | 0.981 |
| G58A G67A | 0.851 |
| G58A G68A | 0.899 |

| Variant | yeast fitness |
| --- | --- |
| G58A U59A | 1.06 |
| G58C A69G | 0.961 |
| G58C C60A A65C | ≤ 0.5 |
| G58C C60U C66G | ≤ 0.5 |
| G58C C61U | 0.887 |
| G58C C61U C66U | 0.621 |
| G58C C62U | 0.893 |
| G58C C66A | 0.717 |
| G58C C66G | 0.711 |
| G58C G63C | 0.702 |
| G58C U59C A69U | 0.679 |
| G58C U59C A70G | 0.706 |
| G58U A65G G67A | ≤ 0.5 |
| G58U C66A A70C | 0.665 |
| U59A A65G | 1.11 |
| U59A A69U | 0.817 |
| U59A C60G | 0.655 |
| U59A C62G G67A | ≤ 0.5 |
| U59A C62U | 0.922 |
| U59A C66G | 0.669 |
| U59A C66U | 0.815 |
| U59A G67A | 0.799 |
| U59A G68A | 0.791 |
